Results published in ChEMBL document CHEMBL1129573, “Structure-activity relationships in a series of substituted indolocarbazoles: topoisomerase I and protein kinase C inhibition and antitumoral and antimicrobial properties” (J Med Chem, 1996).
Values after ≈ are worked out from the molar mass of the structure shown. Values joined by “and” are separate entries in the source; they are usually repeats but may differ in a detail not shown here. Identical values can stand only once.

How the values were obtained:
B16 [1] = assay: Antiproliferative activity against B16 mouse melanoma cells; type: functional, cell-based
Outline: (§1)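 B16 mouse melanoma cells (EMEM, 10% FCS, 37 °C, 5% CO2) plated at 200 cells/dish, adhered 20 h, then exposed 24 h to increasing drug concentrations. Drug medium removed, PBS wash, 12 days regrowth in fresh medium.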

Bacillus cereus = assay: Antimicrobial activity on Bacillus cereus; type: functional
[2] = target: Protein kinase C alpha type (Homo sapiens, UniProt P17252); assay: Inhibition of Protein Kinase C(PKC)
Outline: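 Procedure a: PKC (0.5 μg/mL) with histone IIIs (2.4 mg/mL), 10 μM ATP plus [γ32P]ATP, 10 mM MgCl2, 0.1 mM CaCl2, phosphatidylserine and diacylglycerol (10 mg/mL each), 50 mM Tris pH 7.5, at 30 °C for 12 min. TCA precipitation, histone-bound 32P counted by scintillation; triplicate.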

P388 = assay: Antiproliferative activity against P388 Murine Leukemia cells; type: functional, cell-based; settings: Mus musculus
[3] = system: DNA topoisomerase II (Bos taurus); assay: Inhibitory activity towards Topoisomerase 2 from calf thymus
[4] = system: DNA topoisomerase I (Bos taurus); assay: Inhibitory activity towards Topoisomerase 1 from calf thymus.
Mus musculus [5] = assay: Antitumor activity against mice with B16 melanoma was assessed from the ratio of median survival time of treated animals (T) to controls animals, at 16 mg/Kg; type: functional
Outline: (§2)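 Male B6D2F1 mice given 0.5 × 10⁶ B16 melanoma cells subcutaneously on the dorsum on day 0 (cells maintained in MEM culture). Drug given intraperitoneally on days 1, 5 and 9. Controls received DMSO–olive oil solvent. Six mice per treated group, 12 controls. Median survival time compared with controls, reported as oncostatic index T/C × 100.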

Mus musculus [6] = assay: Antitumor activity against mice with B16 melanoma was assessed from the ratio of median survival time of treated animals (T) to controls animals, at 2 mg/Kg; type: functional; outline: as §2
Mus musculus [7] = assay: Antitumor activity against mice with B16 melanoma was assessed from the ratio of median survival time of treated animals (T) to controls animals, at 64 mg/Kg; type: functional; outline: as §2
Mus musculus [8] = assay: Antitumor activity against mice with P388 leukemia cell was assessed from the ratio of median survival time of treated animals (T) to controls animals, at 16 mg/Kg; type: functional
Outline: (§3)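 Male B6D2F1 mice injected intraperitoneally with 1×10^6 P388 leukemia cells on day 0 (line kept by weekly intraperitoneal passage in male DBA/2 mice). Drug given intraperitoneally on days 1, 5 and 9. Controls received DMSO–olive oil solvent. Six mice per treated group, 12 controls. Median survival time compared with controls, reported as oncostatic index T/C × 100.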

Mus musculus [9] = assay: Antitumor activity against mice with P388 leukemia cell was assessed from the ratio of median survival time of treated animals (T) to controls animals, at 2 mg/Kg; type: functional; outline: as §3
Mus musculus [10] = assay: Antitumor activity against mice with P388 leukemia cell was assessed from the ratio of median survival time of treated animals (T) to controls animals, at 64 mg/Kg; type: functional; outline: as §3
Mus musculus [11] = assay: In vivo efficacy study on mice with P388 Leukemia Cells determined after administration of 16 mg/kg/day dosage; type: functional; outline: as §3
Mus musculus [12] = assay: In vivo efficacy study on mice with P388 Leukemia Cells determined after administration of 2 mg/kg/day dosage; type: functional; outline: as §3
Mus musculus [13] = assay: In vivo efficacy study on mice with P388 Leukemia Cells determined after administration of 64 mg/kg/day dosage; type: functional; outline: as §3
Mus musculus [14] = assay: In vivo efficacy study on mice with B16 Melanoma cells determined after administration of 2 mg/kg/day dosage; type: functional, Melanoma cell; outline: as §2
Mus musculus [15] = assay: In vivo efficacy study on mice with B16 Melanoma cells determined after administration of 64 mg/kg/day dosage; type: functional, Melanoma cell; outline: as §2
Mus musculus [16] = assay: In vivo efficacy study on mice with B16 Melanoma cells determined after administration of 16 mg/kg/day dosage; type: functional, Melanoma cell; outline: as §2
[17] = Inhibition of Protein Kinase A (PKA).
Outline: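 PKA (1 μg/mL) phosphorylating histone IIa (1 mg/mL) with 10 μM ATP plus [γ32P]ATP, 5 mM MgCl2, 50 mM Tris pH 7.0, at 30 °C for 12 min. Stopped with 12% TCA with BSA carrier, reprecipitated. 32P incorporated into histone counted by scintillation; triplicate.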

Mus musculus [18] = assay: In vivo efficacy study on mice with B16 Melanoma Cells determined after administration of 64 mg/kg/day dosage; type: functional; outline: as §2
B16 [19] = assay: Compound was evaluated for antiproliferative activity against B16 mouse melanoma cells *= Partially precipitated in DMSO; type: functional, cell-based; outline: as §1

| SMILES | IC50 (B16 [1]) [µM] | MIC (Bacillus cereus) [µg/mL] | IC50 [2] [µM] | IC50 (P388) [µM] | MIC [3] [µg/mL] | MIC [4] [µg/mL] | IC50 [17] [µM] | other results |
| --- | --- | --- | --- | --- | --- | --- | --- | --- |
| O=C1NCc2c1c1c3ccccc3[nH]c1c1[nH]c3ccccc3c21 [STAUROSPORINONE] | 4.8 | > 50 | – | 4 | – | – | 25.7 | T/C x100 (Mus musculus [5]): 122; T/C x100 (Mus musculus [6]): 94; T/C x100 (Mus musculus [7]): 106; T/C x100 (Mus musculus [8]): 100; T/C x100 (Mus musculus [9]): 100; T/C x100 (Mus musculus [10]): 104; Mean survival in days (Mus musculus [11]): 11; Mean survival in days (Mus musculus [12]): 11; Mean survival in days (Mus musculus [13]): 11.5; Mean survival in days (Mus musculus [14]): 23; Mean survival in days (Mus musculus [15]): 26; Mean survival in days (Mus musculus [16]): 30 |
| CO[C@H]1[C@H](O)[C@@H](O)[C@H](n2c3c(Cl)cccc3c3c4c(c5c6cccc(Cl)c6[nH]c5c32)C(=O)NC4=O)O[C@@H]1CO [REBECCAMYCIN] | 0.48 | 6.25 (≈ 11 µM) | – | 0.3 | – | – | > 100 | T/C x100 (Mus musculus [5]): 112; T/C x100 (Mus musculus [6]): 124; T/C x100 (Mus musculus [7]): 106; T/C x100 (Mus musculus [8]): 150; T/C x100 (Mus musculus [9]): 136; T/C x100 (Mus musculus [10]): 164; Mean survival in days (Mus musculus [11]): 16.5; Mean survival in days (Mus musculus [12]): 15; Mean survival in days (Mus musculus [13]): 18; Mean survival in days (Mus musculus [14]): 30.5; Mean survival in days (Mus musculus [16]): 27.5 and 26 |
| CO[C@H]1[C@H](O)[C@@H](O)[C@H](n2c3ccccc3c3c4c(c5c6ccccc6[nH]c5c32)C(=O)NC4=O)O[C@@H]1CO | 17.5 | > 50 | > 100 | 3.5 | > 10 | 1 (≈ 1.99 µM) | > 100 | – |
| O=CNN1C(=O)c2c(c3c4ccccc4[nH]c3c3[nH]c4ccccc4c23)C1=O | > 100 | 50 (≈ 136 µM) | > 100 | 3.5 | > 10 | 1 (≈ 2.71 µM) | – | – |
| NN1C(=O)c2c(c3c4ccccc4[nH]c3c3[nH]c4ccccc4c23)C1=O | > 250 | > 50 | 43.5 | > 10 | – | – | 44.6 | – |
| COC1C(CO)OC(n2c3ccccc3c3c4c(c5c6ccccc6[nH]c5c32)CNC4=O)C(O)C1O (configuration not stated) | – | 12.5 (≈ 25.6 µM) | 3.7 | 3 | > 10 | 0.01 (≈ 0.0205 µM) | – | – |
| O=C1c2c(c3c4ccccc4[nH]c3c3[nH]c4ccccc4c23)C(=O)N1CCO | > 150 | > 50 | > 100 | 7 | > 10 | > 10 | – | – |
| O=C1c2c(c3c4ccccc4[nH]c3c3[nH]c4ccccc4c23)C(=O)N1O | 4.6 | > 50 | 79.2 | > 10 | > 10 | > 10 | 41.5 | T/C x100 (Mus musculus [5]): 128; T/C x100 (Mus musculus [6]): 112; T/C x100 (Mus musculus [7]): 112; T/C x100 (Mus musculus [8]): 100; T/C x100 (Mus musculus [9]): 104; T/C x100 (Mus musculus [10]): 100; Mean survival in days (Mus musculus [11]): 11; Mean survival in days (Mus musculus [12]): 11.5; Mean survival in days (Mus musculus [13]): 11; Mean survival in days (Mus musculus [14]): 27.5; Mean survival in days (Mus musculus [18]): 27.5; Mean survival in days (Mus musculus [16]): 31.5 |
| NN1C(=O)c2c(c3c4cccc(Cl)c4[nH]c3c3[nH]c4c(Cl)cccc4c23)C1=O | 17 | – | > 100 | > 10 | > 10 | > 10 | – | – |
| O=C1NC(=O)c2c1c1c3ccccc3[nH]c1c1[nH]c3ccccc3c21 [STAUROSPORINE AGLYCON] | > 100 | > 50 | – | 4 | – | – | 60 | – |
| O=C1NCc2c1c1c3cccc(Cl)c3[nH]c1c1[nH]c3c(Cl)cccc3c21 | – | 6.25 (≈ 16.4 µM) | > 100 | 3.5 | > 10 | > 10 | > 100 | – |
| NNC(=O)NN1C(=O)c2c(c3c4ccccc4[nH]c3c3[nH]c4ccccc4c23)C1=O | – | 50 (≈ 126 µM) | 78 | > 10 | – | – | – | IC50 (B16 [19]): 75 µM |
| O=C1NC(O)c2c1c1c3cccc(Cl)c3[nH]c1c1[nH]c3c(Cl)cccc3c21 (configuration not stated) | 8.4 | > 50 | > 100 | 9 | > 10 | > 10 | > 100 | – |
| O=C1NC(O)c2c1c1c3ccccc3[nH]c1c1[nH]c3ccccc3c21 (configuration not stated) | – | 6.25 (≈ 19.1 µM) | – | 0.3 | – | – | 34 | – |
| O=C1NC(=O)c2c1c1c3cccc(Cl)c3[nH]c1c1[nH]c3c(Cl)cccc3c21 | 24 | > 50 | > 100 | > 10 | – | – | > 100 | – |

Now from value to molecule, other results behind:

| IC50 (B16 [1]) [µM] | MIC (Bacillus cereus) [µg/mL] | IC50 [2] [µM] | IC50 (P388) [µM] | MIC [3] [µg/mL] | MIC [4] [µg/mL] | IC50 [17] [µM] | SMILES | other results |
| --- | --- | --- | --- | --- | --- | --- | --- | --- |
| 0.7 | 3.1 (≈ 5.29 µM) | 68 | 0.5 | > 10 | 0.3 (≈ 0.512 µM) | – | COC1C(CO)OC(n2c3c(Cl)cccc3c3c4c(c5c6cccc(Cl)c6[nH]c5c32)C(=O)N(O)C4=O)C(O)C1O (configuration not stated) | – |
| – | > 50 | > 100 | > 10 | – | – | – | O=CNN1C(=O)c2c(c3c4cccc(Cl)c4[nH]c3c3[nH]c4c(Cl)cccc4c23)C1=O | – |
| – | 25 (≈ 45.9 µM) | > 100 | 0.3 | > 10 | 0.1 (≈ 0.184 µM) | – | COC1C(CO)OC(n2c3ccccc3c3c4c(c5c6ccccc6[nH]c5c32)C(=O)N(NC=O)C4=O)C(O)C1O (configuration not stated) | – |
| 5.8 | 25 (≈ 48.3 µM) | 40 | 3 | > 10 | 0.1 (≈ 0.193 µM) | – | COC1C(CO)OC(n2c3ccccc3c3c4c(c5c6ccccc6[nH]c5c32)C(=O)N(O)C4=O)C(O)C1O (configuration not stated) | – |
| – | 3.1 (≈ 5.05 µM) | > 100 | 0.3 | > 10 | 1 (≈ 1.63 µM) | – | COC1C(CO)OC(n2c3c(Cl)cccc3c3c4c(c5c6cccc(Cl)c6[nH]c5c32)C(=O)N(NC=O)C4=O)C(O)C1O (configuration not stated) | – |
| 4.1 | 50 (≈ 96.8 µM) | > 100 | 0.3 | > 10 | 0.1 (≈ 0.194 µM) | – | COC1C(CO)OC(n2c3ccccc3c3c4c(c5c6ccccc6[nH]c5c32)C(=O)N(N)C4=O)C(O)C1O (configuration not stated) | – |
| > 125 | 3.1 (≈ 5.57 µM) | 28.8 | 3 | > 10 | 1 (≈ 1.8 µM) | > 100 | COC1C(CO)OC(n2c3c(Cl)cccc3c3c4c(c5c6cccc(Cl)c6[nH]c5c32)CNC4=O)C(O)C1O (configuration not stated) | – |
| 0.3 | 0.8 (≈ 1.37 µM) | > 100 | 0.1 | > 10 | 0.1 (≈ 0.171 µM) | – | COC1C(CO)OC(n2c3c(Cl)cccc3c3c4c(c5c6cccc(Cl)c6[nH]c5c32)C(=O)N(N)C4=O)C(O)C1O (configuration not stated) | – |
